# From ChEMBL document CHEMBL4196080, “Identification of small-molecule inhibitors of USP2a” (Eur J Med Chem, 2018)
# Activity calls are given as the source filed them. No cut-off for these calls is given here.
# Key:
# [1] = target: T1, Ubiquitin carboxyl-terminal hydrolase 2 (Homo sapiens) (UniProt O75604); assay: (§1) Binding affinity to 15N-Gly/Cys/Ser/Trp-labeled human USP2a expressed in Escherichia coli BL21(DE3) assessed as change in chemical shift by NMR method
# T1 sequence (whole entry): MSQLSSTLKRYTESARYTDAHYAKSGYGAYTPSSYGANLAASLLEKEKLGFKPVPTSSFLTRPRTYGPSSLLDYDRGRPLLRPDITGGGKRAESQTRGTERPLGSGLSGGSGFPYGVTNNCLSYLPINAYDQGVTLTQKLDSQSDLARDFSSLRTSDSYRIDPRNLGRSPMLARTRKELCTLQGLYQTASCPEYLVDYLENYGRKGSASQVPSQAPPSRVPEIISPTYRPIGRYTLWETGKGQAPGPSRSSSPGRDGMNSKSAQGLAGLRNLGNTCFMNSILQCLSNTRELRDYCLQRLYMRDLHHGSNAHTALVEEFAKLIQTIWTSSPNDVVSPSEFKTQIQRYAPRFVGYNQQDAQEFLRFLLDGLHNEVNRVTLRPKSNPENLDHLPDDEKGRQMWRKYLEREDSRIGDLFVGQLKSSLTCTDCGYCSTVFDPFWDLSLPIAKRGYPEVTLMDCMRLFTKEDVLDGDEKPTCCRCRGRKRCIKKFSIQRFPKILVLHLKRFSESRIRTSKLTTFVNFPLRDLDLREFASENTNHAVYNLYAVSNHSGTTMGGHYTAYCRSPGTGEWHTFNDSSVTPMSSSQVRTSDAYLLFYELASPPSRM
# Procedure, shortened: (§2)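 Selectively 15N-Gly/Cys/Ser/Trp-labeled USP2a from gel filtration in PBS pH 7.4 with 5 mM DTT, with 10% D2O added for lock. Ligand stock was 50 mM in d6-DMSO. Titration run in three steps at protein:compound ratios 1:1, 1:5 and 1:15. Binding followed as cross-peak shifts.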
# [2] = target: T2, Ubiquitin carboxyl-terminal hydrolase 2 (Homo sapiens, UniProt O75604); assay: (§3) Inhibition of human USP2a (258 to 605 residues) expressed in Escherichia coli BL21(DE3) using Ub-AMC as substrate incubated for 30 mins measured at 30 secs interval by fluorescence assay
# T2 sequence (O75604 whole entry): T1 sequence (whole entry)
# Procedure, shortened: (§4)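 USP2a purified by Ni-chelate, Q-Sepharose flow-through and gel filtration in PBS pH 7.4 with 5 mM DTT. Enzyme at 10 nM in 50 mM Tris/HCl pH 7.5, 1 mM EDTA, 1 mM MgCl2, preincubated 30 min with compound. Ub-AMC 500 nM then added. Fluorescence (ex 355/em 460 nm) read every 30 s. Turbidity checked at 600 nm. Excess wild-type ubiquitin served as positive control. Percent inhibition was fitted to dose-response curves.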
# [3] = target: T1, Ubiquitin carboxyl-terminal hydrolase 2 (Homo sapiens); assay: Inhibition of human USP2a (258 to 605 residues) expressed in Escherichia coli BL21(DE3) at 2000 uM using Ub-AMC as substrate incubated for 30 mins measured at 30 secs interval by fluorescence assay; procedure, shortened: as §4
# [4] = target: Ubiquitin carboxyl-terminal hydrolase 7 (Homo sapiens) (UniProt Q93009); assay: Inhibition of human USP7 (208 to 561 residues) catalytic domain expressed in Escherichia coli BL21(DE3) at 10 to 2000 uM using Ub-AMC as substrate incubated for 30 mins measured at 30 secs interval by fluorescence assay
# Procedure, shortened: (§5)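 GST-tagged USP7 catalytic domain (208-561) was expressed at 16 °C overnight. Tag removed with PreScission protease, then purified by Q-Sepharose, Mono Q and gel filtration in 50 mM Tris/HCl, 150 mM NaCl, 2 mM DTT. Activity measured by Ub-AMC hydrolysis (500 nM substrate, ex 355/em 460 nm, 30 s reads) after 30 min preincubation with compound. Values are mean ± SD.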
# [5] = target: T1, Ubiquitin carboxyl-terminal hydrolase 2 (Homo sapiens); assay: Inhibition of USP2a in human HCT116 cells assessed as downregulation of cycline D1 expression at 20 uM after 48 hrs by Western blot analysis; format: cell-based
# Procedure, shortened: (§6)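 HCT 116 and MCF-7 cells were exposed to 20 μM compound or an equivalent DMSO portion and cultured for 48 h. Cyclin D1 levels were then assessed by western blot.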
# [6] = target: T1, Ubiquitin carboxyl-terminal hydrolase 2 (Homo sapiens); assay: Inhibition of USP2a in human MCF7 cells assessed as downregulation of cycline D1 expression at 20 uM after 48 hrs by Western blot analysis; format: cell-based; procedure, shortened: as §6
# [7] = target: T2, Ubiquitin carboxyl-terminal hydrolase 2; assay: as §1; procedure, shortened: as §2
# [8] = target: T1, Ubiquitin carboxyl-terminal hydrolase 2 (Homo sapiens); assay: as §3; procedure, shortened: as §4
# [9] = target: Ubiquitin carboxyl-terminal hydrolase 7 (Homo sapiens) (UniProt Q93009); assay: Inhibition of human USP7 (208 to 561 residues) catalytic domain expressed in Escherichia coli BL21(DE3) at 10 uM using Ub-AMC as substrate incubated for 30 mins measured at 30 secs interval by fluorescence assay; procedure, shortened: as §5
# Chain of Ubiquitin carboxyl-terminal hydrolase 7 (Homo sapiens) (Q93009 whole entry, looked up, the tested form may be a part): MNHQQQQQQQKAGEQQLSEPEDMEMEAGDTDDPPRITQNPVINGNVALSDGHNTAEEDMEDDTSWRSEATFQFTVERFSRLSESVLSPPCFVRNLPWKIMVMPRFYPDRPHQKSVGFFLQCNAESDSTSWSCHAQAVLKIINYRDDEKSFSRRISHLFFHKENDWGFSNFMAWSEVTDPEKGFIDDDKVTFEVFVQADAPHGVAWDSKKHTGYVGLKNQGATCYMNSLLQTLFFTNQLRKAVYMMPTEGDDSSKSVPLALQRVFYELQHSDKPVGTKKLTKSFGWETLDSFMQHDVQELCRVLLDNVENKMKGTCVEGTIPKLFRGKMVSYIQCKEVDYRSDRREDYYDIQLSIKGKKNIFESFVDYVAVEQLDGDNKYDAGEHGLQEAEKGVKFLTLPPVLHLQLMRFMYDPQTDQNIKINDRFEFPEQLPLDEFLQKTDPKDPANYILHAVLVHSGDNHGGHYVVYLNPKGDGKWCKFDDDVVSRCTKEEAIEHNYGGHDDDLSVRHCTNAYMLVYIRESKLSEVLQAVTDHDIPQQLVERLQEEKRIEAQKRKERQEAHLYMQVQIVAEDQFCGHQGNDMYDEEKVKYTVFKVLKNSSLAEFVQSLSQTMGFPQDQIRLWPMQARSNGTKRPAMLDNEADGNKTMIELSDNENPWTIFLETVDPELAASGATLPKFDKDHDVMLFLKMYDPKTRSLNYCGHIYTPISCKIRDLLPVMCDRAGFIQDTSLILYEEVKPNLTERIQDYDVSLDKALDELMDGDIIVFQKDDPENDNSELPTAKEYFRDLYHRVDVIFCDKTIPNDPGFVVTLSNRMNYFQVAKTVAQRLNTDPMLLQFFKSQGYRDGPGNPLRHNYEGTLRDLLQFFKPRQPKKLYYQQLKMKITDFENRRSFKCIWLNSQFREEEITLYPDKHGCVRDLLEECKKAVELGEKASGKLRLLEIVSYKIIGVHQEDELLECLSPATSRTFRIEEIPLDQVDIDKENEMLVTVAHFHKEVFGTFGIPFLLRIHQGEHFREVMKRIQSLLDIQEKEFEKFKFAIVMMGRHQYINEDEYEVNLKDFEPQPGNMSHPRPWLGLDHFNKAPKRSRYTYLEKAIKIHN
IC50 [2],IC50 ([2]; read-out: IC50) [µM],Compound,other results
–,–,COc1ccc2c(c1)CCCC2=O,Activity [1]: inactive
Not Active,–,COc1ccc(N2CC(C(=O)OCc3cc(-c4cccs4)on3)CC2=O)cc1 (stereo unspecified),–
Not Active,–,Cl.NCc1ccc(Cc2cccs2)cc1,–
–,–,CSc1nnc(-n2cccc2)s1,Activity [1]: inactive
–,> 5000,Nc1cc(-c2ccccc2)n[nH]1,Activity [1]: inactive
–,> 50,CC(Oc1ccc(C#N)cc1)C(=O)OCc1cc(-c2cccs2)on1 (stereo unspecified),–
–,8.7,NC(=O)c1c(N)sc2c1CCCC2,–
–,> 5000,Cc1cc(C#N)cc(C)c1O,–
Not Active,–,O=C(O)COCc1cc(-c2cccs2)on1,–
Not Active,–,O=C(OCc1cc(-c2cccs2)on1)c1ccc(S(=O)(=O)N2CCOCC2)cc1,–
–,1300,OCc1cc(-c2cccs2)on1,inhibition [3]: Active; inhibition [4]: inactive; inhibition [5]: inactive; inhibition [6]: inactive; Kd [7]: 900 µM
–,> 100,CCCn1nc(C(=O)OCc2cc(-c3cccs3)on2)c2ccccc2c1=O,–
Not Active,–,CC(C)(C)OC(=O)CNC(=O)c1cc(-c2cccs2)on1,–
Not Active,–,O=C(O)CNC(=O)c1cc(-c2cccs2)on1,–
–,> 5000,NCc1ccc(-c2csnn2)cc1,–
Not Active,–,Cc1c(CO)cnn1-c1ccccc1,–
–,–,Nc1ccc(-c2cnco2)cc1,Activity [1]: inactive
–,–,COC(=O)c1ccc2cc[nH]c2c1,Activity [1]: inactive
–,3.3,NC(=O)c1c(NC(=O)COCc2cc(-c3cccs3)on2)sc2c1CCCC2,inhibition [8]: Dose-dependent effect; inhibition [5]: Active; inhibition [6]: Active; inhibition [9]: inactive
Not Active,–,CN1CCOc2cc(C#N)ccc21,–
Not Active,–,O=C(O)c1cc(-c2cccs2)on1,–
